The subject of data set [1] is Escherichia coli. The data set is described as follows: Antibacterial activity against Escherichia coli ATCC 25922 assessed as bacterial growth inhibition by broth microdilution assay. In kind it is functional. In short, it runs like this: (§1)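 Broth microdilution. Bacteria from glycerol stocks were grown overnight on blood agar at 37 °C, then colonies were suspended in TSB and grown to OD600 0.5. Compounds were dissolved in DMSO at 6.4 mg mL−1 (stock) and serially diluted in CAMHB (Mg2+ 12.5, Ca2+ 20 μg mL−1) in polypropylene plates. Inoculum was 10^6 CFU mL−1 final, incubated at 37 °C. MIC = lowest concentration without visible growth; values consistent across at least triplicate experiments.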
(Dilution methods test growth across graded concentrations, often in twofold steps.)

In data set [2] the test system is Escherichia coli. The data set is described as follows: Antibacterial activity against Escherichia coli 1313 assessed as bacterial growth inhibition by broth microdilution assay. Type of data set: functional. An outline of the steps:
as §1

For data set [3], the system named is Escherichia coli. The data set is described as follows: Antibacterial activity against multidrug-resistant Escherichia coli NCTC 13846 assessed as bacterial growth inhibition by broth microdilution assay. Type of data set: functional. An outline of the steps: (§2)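 Broth microdilution MIC. Strains grown overnight on blood agar at 37 °C, colonies suspended in TSB and grown to OD600 0.5. Compounds dissolved in DMSO (6.4 mg mL−1 stock), diluted serially in CAMHB (12.5 μg mL−1 Mg2+, 20 μg mL−1 Ca2+) on polypropylene plates. Final inoculum 10^6 CFU mL−1, 37 °C under gas-permeable membrane. MIC is the lowest concentration with no visible growth, consistent across at least triplicate experiments.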

For data set [4], the system named is Klebsiella pneumoniae. The data set is described as follows: Antibacterial activity against Klebsiella pneumoniae ATCC 13883 assessed as bacterial growth inhibition by broth microdilution assay. In kind it is functional. An outline of the steps: as §1
In data set [5] the test system is Klebsiella pneumoniae. The data set is described as follows: Antibacterial activity against Klebsiella pneumoniae JS-123 assessed as bacterial growth inhibition by broth microdilution assay. Type of data set: functional. In short, it runs like this:
as §1

Data set [6] concerns Klebsiella pneumoniae. Description: Antibacterial activity against Klebsiella pneumoniae NCTC 13443 assessed as bacterial growth inhibition by broth microdilution assay. In kind it is functional. An outline of the steps:
as §1

The test system of data set [7] is Acinetobacter baumannii. Description: Antibacterial activity against Acinetobacter baumannii ATCC 19606 assessed as bacterial growth inhibition by broth microdilution assay. Type of data set: functional. In short, it runs like this:
as §2

Data set [8] deals with Acinetobacter baumannii. The data set is described as follows: Antibacterial activity against Acinetobacter baumannii ATCC 17978 assessed as bacterial growth inhibition by broth microdilution assay. In kind it is functional. In short, it runs like this:
as §2

Data set [9] deals with Acinetobacter baumannii. The data set is described as follows: Antibacterial activity against multidrug-resistant Acinetobacter baumannii assessed as bacterial growth inhibition by broth microdilution assay. Type of data set: functional. In short, it runs like this:
as §2

Data set [10] has as its system Acinetobacter baumannii. Description: Antibacterial activity against Acinetobacter baumannii 2018-006 assessed as bacterial growth inhibition by broth microdilution assay. In kind it is functional. An outline of the steps: as §2
The test system of data set [11] is Pseudomonas aeruginosa. Description: Antibacterial activity against Pseudomonas aeruginosa ATCC 27853 assessed as bacterial growth inhibition by broth microdilution assay. Type of data set: functional. An outline of the steps:
as §1

Data set [12] relates to Pseudomonas aeruginosa. Description: Antibacterial activity against Pseudomonas aeruginosa NRZ 08418 assessed as bacterial growth inhibition by broth microdilution assay. In kind it is functional. In short, it runs like this:
as §1

For data set [13], the system named is Pseudomonas aeruginosa. The data set is described as follows: Antibacterial activity against Pseudomonas aeruginosa NRZ 03961 assessed as bacterial growth inhibition by broth microdilution assay. In kind it is functional. In short, it runs like this:
as §1

The nature of data set [14]: Cytotoxicity against human ciPTEC cells assessed as reduction in cell viability incubated for 24 hrs by PrestoBlue reagent based fluorescence assay. Type of data set: toxicity. The following applies: read-out: TC50. In short, it runs like this:
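ciPTEC-14.4 cells, differentiated, were treated for 24 h at 37 °C with compound at 100, 250, 500 or 1000 μM in serum-free DMEM/F-12 with insulin, transferrin, selenium, hydrocortisone, EGF and triiodothyronine. Viability was measured with 10% PrestoBlue in HBSS (fluorescence ex 530/em 590 nm), corrected for reagent background and normalized to untreated, medium-only control.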

Data set [15] deals with Escherichia coli. The data set is described as follows: Synergistic antibacterial activity against polymyxin-resistant Escherichia coli assessed as fractional inhibitory concentration index incubated for 18 hrs in presence of novobiocin by checkerboard assay. In kind it is functional. In short, it runs like this:
(§3)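 8 × 8 checkerboard (64 combinations, each in triplicate) against E. coli EQAS mcr-2, grown to OD600 0.5 in TSB after overnight blood agar culture. Antibiotic and synergist serially diluted in CAMHB (12.5 μg mL−1 Mg2+, 20 μg mL−1 Ca2+), inoculum 10^6 CFU mL−1, 37 °C for 18 h. OD600 normalized to growth and no-growth controls. FICi calculated from minimal synergistic concentrations and single-agent MICs; ≤0.5 taken as synergy.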

Data set [16] concerns Escherichia coli. The data set is described as follows: Synergistic antibacterial activity against polymyxin-resistant Escherichia coli assessed as fractional inhibitory concentration index incubated for 18 hrs in presence of rifampicin by checkerboard assay. In kind it is functional. In short, it runs like this:
as §3

Data set [17] has as its system Escherichia coli. The data set is described as follows: Synergistic antibacterial activity against polymyxin-resistant Escherichia coli assessed as fractional inhibitory concentration index incubated for 18 hrs in presence of erythromycin by checkerboard assay. In kind it is functional. In short, it runs like this:
as §3

The source of these data is ChEMBL document CHEMBL5356951, “Semisynthetic polymyxins with potent antibacterial activity and reduced kidney cell toxicity” (RSC Med Chem, 2023).

Each structure is given as a SMILES string. Converted amounts (≈) assume the structure as drawn.

In general, MIC refers to the least concentration at which growth counts as inhibited. As to `CC(C)CCSSC[C@@H](N)C(=O)N[C@H](C(=O)N[C@@H](CN)C(=O)N[C@H]1CCNC(=O)[C@H]([C@@H](C)O)NC(=O)[C@H](CCN)NC(=O)[C@H](CCN)NC(=O)[C@H](CC(C)C)NC(=O)[C@@H](Cc2ccccc2)NC(=O)[C@H](CCN)NC1=O)[C@@H](C)O`, the MIC is 1 µg/mL (≈ 0.866 µM) in the data set on Escherichia coli [1]; at most 0.125 µg/mL with Escherichia coli [2]; 4 µg/mL (≈ 3.46 µM) with Escherichia coli [3]; 0.25 µg/mL (≈ 0.217 µM) in the data set on Klebsiella pneumoniae [4]; 0.25 µg/mL (≈ 0.217 µM) in the data set with Klebsiella pneumoniae [5]; 0.25 µg/mL (≈ 0.217 µM) with Klebsiella pneumoniae [6]. In addition, the minimum inhibitory concentration (MIC) in the data set with Acinetobacter baumannii [7] turned out to be 0.25 µg/mL (≈ 0.217 µM); in the data set with Acinetobacter baumannii [8], 0.25 µg/mL (≈ 0.217 µM); with Acinetobacter baumannii [9] it was 0.25 µg/mL (≈ 0.217 µM); in the data set on Acinetobacter baumannii [10], 0.25 µg/mL (≈ 0.217 µM); with Pseudomonas aeruginosa [11], 1 µg/mL (≈ 0.866 µM); in the data set with Pseudomonas aeruginosa [12], 1 µg/mL (≈ 0.866 µM). Further, the MIC in the data set with Pseudomonas aeruginosa [13] was 1 µg/mL (≈ 0.866 µM). Further, in [14], the CC50 at 24 h came to 130 µM. For the same molecule, the entries for the “fractional inhibitory concentration index (FICI)” value in the data set on Escherichia coli [15], in the data set with Escherichia coli [16] and in the data set with Escherichia coli [17] were 0.19, 0.14 and 0.27, respectively.
